Measured values from paper PMC10318414 (RSC Advances, 2023).
*1 amine or outer side, *2 acyl side, *3 side chain or, on linkers, in order; H or OH if unused. Where a SMILES comes first, the peptide text is derived from it. Bridges are numbered along the chain shown (N, C = ends). Biphenyl(4,4'-CH2)2 = c1cc(-c2ccc(C[*:2])cc2)ccc1C[*:1]; mXylylene = c1cc(C[*:1])cc(C[*:2])c1; oXylylene = c1ccc(C[*:2])c(C[*:1])c1; pXylylene = c1cc(C[*:2])ccc1C[*:1]

Assays:
[1] = tested on: human colon cancer cell line (HCT116); experiment: CCK8 cell proliferation assay, HCT116; format: cell-based; conditions: read-out: IC50 (μM) HCT116; CCK8, 48 h peptide treatment, 0.78–25 μM, OD 450 nm
Method in brief: (§1)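 Cells kept in DMEM with 10% FBS and 1% penicillin-streptomycin at 37 °C, 5% CO2. Seeded at 3 × 10^3 cells/well and grown for 24 h. Treated with or without peptide (0.78, 1.56, 3.125, 6.25, 12.5, 25 μM) for 48 h. Medium then switched to serum-free; CCK-8 added 10 μL/well for 1 h at 37 °C. OD read at 450 nm; IC50 obtained by curve fitting.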

[2] = tested on: human breast cancer cell line (MCF-7); experiment: CCK8 cell proliferation assay, MCF-7; format: cell-based; conditions: read-out: IC50 (μM) MCF-7; CCK8, 48 h peptide treatment, 0.78–25 μM, OD 450 nm
Method in brief: as §1

glioma cell line (U87) = experiment: CCK8 cell proliferation assay, U87; format: cell-based, human; conditions: read-out: IC50 (μM) U87; CCK8, 48 h peptide treatment, 0.78–25 μM, OD 450 nm
Method in brief: as §1

MCF-7 cells [3] = experiment: Annexin V-FITC/PI apoptosis assay by flow cytometry; format: cell-based, human; conditions: MCF-7, 10 μM peptide
MCF-7 cells [4] = experiment: In vitro transwell migration assay; format: cell-based, human; conditions: MCF-7, transwell 8 μm pore, 48 h, compared with control group, n = 3
MCF-7 cells [5] = experiment: Calcein-AM/PI cell viability staining; format: cell-based, human; conditions: MCF-7, 10 μM peptide, 24 hours
Method in brief: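 MCF-7 seeded at 5 × 10^3 cells/well and held at 37 °C for 24 h. Peptide added at a final 10 μM for another 24 h. Cells stained with a PBS working solution of calcein-AM (2 μM) and PI (4.5 μM) at 37 °C for 15 min. Live/dead fluorescence imaged on a high-content screening system.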

SMILES	IC50 [1] [µM]	IC50 [2] [µM]	IC50 (glioma cell line (U87)) [µM]	Number of apoptotic cells versus Ascaphin-8 and normal medium (MCF-7 cells [3])	Migration through the polycarbonate membrane (MCF-7 cells [4])	Calcein-AM/PI fluorescence of cells (MCF-7 cells [5])
CC(C)C[C@H](NC(=O)[C@H](CC(C)C)NC(=O)[C@H](CC(=O)O)NC(=O)[C@H](CCCCN)NC(=O)[C@H](Cc1ccccc1)NC(=O)CN)C(=O)N[C@@H](CCCCN)C(=O)NCC(=O)N[C@@H](C)C(=O)N[C@@H](C)C(=O)N[C@@H](CCCCN)C(=O)N[C@H]1CSCc2cccc(c2)CSC[C@@H](C(=O)N[C@H](C(=O)N[C@@H](CC(C)C)C(=O)N[C@@H](Cc2ccccc2)C(N)=O)C(C)C)NC(=O)[C@H](CCCCN)NC(=O)[C@H](C(C)C)NC(=O)[C@H](CC(C)C)NC1=O [Peptide A8-3-m] (H-GFKDLLKGAAKCLVKCVLF-NH2; linker 12-16 via mXylylene)	9.21	7.8	8.69	–	–	–
CC(C)C[C@H](NC(=O)[C@H](CC(C)C)NC(=O)[C@H](CC(=O)O)NC(=O)[C@H](CCCCN)NC(=O)[C@H](Cc1ccccc1)NC(=O)CN)C(=O)N[C@@H](CCCCN)C(=O)NCC(=O)N[C@@H](C)C(=O)N[C@@H](C)C(=O)N[C@@H](CCCCN)C(=O)N[C@H]1CSCc2ccccc2CSC[C@@H](C(=O)N[C@H](C(=O)N[C@@H](CC(C)C)C(=O)N[C@@H](Cc2ccccc2)C(N)=O)C(C)C)NC(=O)[C@H](CCCCN)NC(=O)[C@H](C(C)C)NC(=O)[C@H](CC(C)C)NC1=O [Peptide A8-3-o] (H-GFKDLLKGAAKCLVKCVLF-NH2; linker 12-16 via oXylylene)	7.68	6.03	9.28	–	–	–
CC(C)C[C@H](NC(=O)[C@H](CC(C)C)NC(=O)[C@H](CC(=O)O)NC(=O)[C@H](CCCCN)NC(=O)[C@H](Cc1ccccc1)NC(=O)CN)C(=O)N[C@@H](CCCCN)C(=O)NCC(=O)N[C@@H](C)C(=O)N[C@@H](C)C(=O)N[C@@H](CCCCN)C(=O)N[C@H]1CSCc2ccc(cc2)CSC[C@@H](C(=O)N[C@H](C(=O)N[C@@H](CC(C)C)C(=O)N[C@@H](Cc2ccccc2)C(N)=O)C(C)C)NC(=O)[C@H](CCCCN)NC(=O)[C@H](C(C)C)NC(=O)[C@H](CC(C)C)NC1=O [Peptide A8-3-p] (H-GFKDLLKGAAKCLVKCVLF-NH2; linker 12-16 via pXylylene)	11.2	11.7	14.4	–	–	–
CC(C)C[C@@H]1NC(=O)[C@H](C)NC(=O)[C@H](CCCCN)NC(=O)[C@H](C)NC(=O)[C@@H](NC(=O)CNC(=O)[C@H](CCCCN)NC(=O)[C@H](CC(C)C)NC(=O)[C@H](CC(C)C)NC(=O)[C@H](CC(=O)O)NC(=O)[C@H](CCCCN)NC(=O)[C@H](Cc2ccccc2)NC(=O)CN)CSCc2ccc(cc2)-c2ccc(cc2)CSC[C@@H](C(=O)N[C@H](C(=O)N[C@@H](CC(C)C)C(=O)N[C@@H](Cc2ccccc2)C(N)=O)C(C)C)NC(=O)[C@H](CCCCN)NC(=O)[C@H](C(C)C)NC1=O [Peptide A8-4-Dp] (H-GFKDLLKGCAKALVKCVLF-NH2; linker 9-16 via Biphenyl(4,4'-CH2)2)	3.03	2.99	3.63	significantly higher	rarely migrated	a large amount of red fluorescence
